Experimental data as given in the M2OR odorant receptor database.
Numbering of substitutions follows the chain as printed.

Legend:
Details in all cases: stereoisomer not certain
OR8D1 (Homo sapiens) = molecular target: T1, OR8D1 (Homo sapiens) (UniProt Q8WZ84)
T1 sequence (whole entry): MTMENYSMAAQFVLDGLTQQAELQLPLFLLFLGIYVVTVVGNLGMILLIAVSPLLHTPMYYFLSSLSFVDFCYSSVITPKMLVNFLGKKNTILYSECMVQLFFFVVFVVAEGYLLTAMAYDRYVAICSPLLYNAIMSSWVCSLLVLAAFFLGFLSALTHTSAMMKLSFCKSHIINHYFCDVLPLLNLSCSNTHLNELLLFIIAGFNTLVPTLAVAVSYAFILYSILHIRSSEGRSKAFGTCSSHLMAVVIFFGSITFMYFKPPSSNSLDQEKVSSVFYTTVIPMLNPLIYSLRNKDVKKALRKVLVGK
Method in brief: (§1)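 Each entry records the cell line, G-protein, co-transfected protein and tags used. Methods varied with the source, often transient luciferase assays in mammalian cell lines. A receptor–molecule pair is called responsive (active) if the original authors judged its signal statistically different from baseline and non-responsive (inactive) otherwise.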

OR8B3 H20R Q24R M114I = test system: T2, OR8B3 H20R Q24R M114I
T2 sequence (whole entry): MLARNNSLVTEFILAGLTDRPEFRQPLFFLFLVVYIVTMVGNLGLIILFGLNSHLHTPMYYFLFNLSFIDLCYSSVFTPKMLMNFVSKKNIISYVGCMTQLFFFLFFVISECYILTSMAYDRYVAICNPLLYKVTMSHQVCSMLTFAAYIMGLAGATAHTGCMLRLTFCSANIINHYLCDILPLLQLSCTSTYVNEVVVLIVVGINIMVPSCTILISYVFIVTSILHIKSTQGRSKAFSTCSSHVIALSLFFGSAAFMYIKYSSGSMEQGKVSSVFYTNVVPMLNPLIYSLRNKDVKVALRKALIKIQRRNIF
Method in brief: as §1

OR8B3 H20R Q24R Y113H = test system: T3, OR8B3 H20R Q24R Y113H
T3 sequence (whole entry): T2 sequence (whole entry) with Y113H, I114M
Method in brief: as §1

OR8B3 H20R Q24R = test system: T4, OR8B3 H20R Q24R
T4 sequence (whole entry): T2 sequence (whole entry) with I114M
Method in brief: as §1

OR8B4 (Homo sapiens) = molecular target: T5, OR8B4 (Homo sapiens) (UniProt Q96RC9)
T5 sequence (whole entry): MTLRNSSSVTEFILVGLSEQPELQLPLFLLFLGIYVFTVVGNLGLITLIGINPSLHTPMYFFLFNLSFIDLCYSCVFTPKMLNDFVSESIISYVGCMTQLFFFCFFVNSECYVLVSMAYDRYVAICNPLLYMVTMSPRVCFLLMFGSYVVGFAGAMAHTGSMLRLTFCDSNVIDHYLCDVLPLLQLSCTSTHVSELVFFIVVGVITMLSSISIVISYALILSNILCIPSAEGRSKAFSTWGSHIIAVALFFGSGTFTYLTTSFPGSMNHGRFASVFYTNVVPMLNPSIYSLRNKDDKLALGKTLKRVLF
Method in brief: as §1

OR8B4 = test system: T6, OR8B4
T6 sequence (whole entry): T5 sequence (whole entry) with E22G
Method in brief: as §1

OR8B8 (Homo sapiens) = molecular target: T7, OR8B8 (Homo sapiens) (UniProt Q15620)
T7 sequence (whole entry): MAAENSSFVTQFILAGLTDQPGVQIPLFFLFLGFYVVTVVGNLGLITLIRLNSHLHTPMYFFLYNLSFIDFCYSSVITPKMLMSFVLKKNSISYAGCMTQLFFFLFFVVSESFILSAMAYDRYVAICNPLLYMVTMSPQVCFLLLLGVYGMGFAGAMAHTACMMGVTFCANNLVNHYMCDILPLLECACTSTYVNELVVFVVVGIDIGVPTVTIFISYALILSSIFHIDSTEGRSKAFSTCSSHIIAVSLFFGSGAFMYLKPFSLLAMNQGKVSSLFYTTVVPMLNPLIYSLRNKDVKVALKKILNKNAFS
Method in brief: as §1

OR8B8 L101P = test system: T8, OR8B8 L101P
T8 sequence (whole entry): T7 sequence (whole entry) with L101P
Method in brief: as §1

OR8D1 C127G L194P = test system: T9, OR8D1 C127G L194P
T9 sequence (whole entry): T1 sequence (whole entry) with C127G, L194P
Method in brief: as §1

OR8D1 L194P = test system: T10, OR8D1 L194P
T10 sequence (whole entry): T1 sequence (whole entry) with L194P
Method in brief: as §1

Measured: odorant receptor agonist call

C=C(C)C1CC=C(C)CC1 (centres undefined)
inactive: OR8D1 (Homo sapiens)

CC1=C(O)C(=O)C(C)O1 (centres undefined)
inactive: all assays above

CCC1OC(C)=C(O)C1=O (centres undefined)
inactive: all assays above

CCCCCCC=CC=O
inactive: OR8D1 (Homo sapiens)

CC1=C(O)C(=O)OC1C (centres undefined)
active: OR8D1 (Homo sapiens)
inactive: all other assays above

CC1CCCCCCCCCCCCC(=O)C1 (centres undefined)
inactive: OR8B4 (Homo sapiens) | OR8B8 (Homo sapiens) | OR8D1 (Homo sapiens)

CC(C)CCCCCCCCCCC=O
inactive: OR8D1 (Homo sapiens)

CCC1OC(=O)C(O)=C1C (centres undefined)
active: OR8D1 (Homo sapiens)
inactive: all other assays above

CCCCCCCCCC(=O)OCC
inactive: OR8D1 (Homo sapiens)

CC(=O)OCCC(C)C
inactive: OR8D1 (Homo sapiens)

CC(=O)c1ccc(C)cc1
inactive: OR8D1 (Homo sapiens)

C=CC(O)CCCCC (centres undefined)
inactive: OR8D1 (Homo sapiens)

CCOC(=O)C(C)CC (centres undefined)
inactive: OR8D1 (Homo sapiens)

COc1cccc(OC)c1O
inactive: OR8D1 (Homo sapiens)

CCC=CCCC=O
inactive: OR8D1 (Homo sapiens)

CCCCCC=CC=CC=O
inactive: OR8D1 (Homo sapiens)

CCCc1ccc(O)c(OC)c1
inactive: OR8D1 (Homo sapiens)

CCCCCCCC1CCCC(=O)O1 (centres undefined)
inactive: OR8D1 (Homo sapiens)

CCC(S)C(C)CO (centres undefined)
inactive: OR8B4 (Homo sapiens) | OR8B8 (Homo sapiens) | OR8D1 (Homo sapiens)

CCCCCC(C)O (centres undefined)
inactive: OR8D1 (Homo sapiens)

CCCCC(S)C(C)CO (centres undefined)
inactive: OR8B4 (Homo sapiens) | OR8B8 (Homo sapiens) | OR8D1 (Homo sapiens)

CCCCCCOC(C)=O
inactive: OR8D1 (Homo sapiens)

CCCC(S)CCOC(C)=O (centres undefined)
inactive: all assays above

Cc1cnc(C)c(C)n1
inactive: all assays above
